From ChEMBL document CHEMBL1131073, “Structure-activity study of the nociceptin(1-13)-NH2 N-terminal tetrapeptide and discovery of a nociceptin receptor antagonist” (J Med Chem, 1998)
The source made the active and inactive calls. The rule behind the calls is not given here. Numbered stars: 1 amine (or outer) side, 2 acyl side, 3 side chain; on linkers, the order of the positions; unused ones are H or OH. Square brackets hold non-standard residues; d marks the D form. Peptide text beside a SMILES is read from it. X1 = N[C@@H](Cc1ccccc1)CN(CC(=O)[*:2])[*:1]; Ava = NCCCCC(=O)O; GABA = NCCCC(=O)O; βAla = NCCC(=O)O

How the values were obtained:
Type in all cases: functional
Mus musculus [1] = species on record: Mus musculus; test: The maximal effect induced by an agonist expressed as percent inhibition of electrically induced twitches.
Summary of the method: (§1)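 Vas deferens from Swiss male mice (25–30 g), prepared per Hughes, in Mg2+-free Krebs (95% O2/5% CO2, pH 7.4) at 33 °C, 0.3 g resting tension. Field stimulation via platinum ring electrodes: supramaximal 1-ms pulses, 0.1 Hz. Isotonic twitch recording. After ~2 h equilibration, cumulative concentration–response curves in 0.5 log steps. Mean ± SEM of at least four experiments; pEC50 with 95% confidence limits.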

Mus musculus [2] = species on record: Mus musculus; test: Antagonist effect in the electrically stimulated mouse vas deferens;I = Inactive at 10 uM
Mus musculus [3] = species on record: Mus musculus; test: Agonist effect in the electrically stimulated mouse vas deferens.;I = Inactive at 10 uM; summary of the method: as §1
Mus musculus [4] = species on record: Mus musculus; test: The maximal effect induced by an agonist expressed as percent inhibition of electrically induced twitches;I = Inactive at 10 uM; summary of the method: as §1
Mus musculus [5] = species on record: Mus musculus; test: Antagonist effect in the electrically stimulated mouse vas deferens; Inactive at 10 uM
Mus musculus [6] = species on record: Mus musculus; test: Agonist effect in the electrically stimulated mouse vas deferens. (CL95%); summary of the method: as §1
Mus musculus [7] = species on record: Mus musculus; test: The maximal effect induced by an agonist expressed as percent inhibition of electrically induced twitches; summary of the method: as §1
Mus musculus [8] = species on record: Mus musculus; test: The maximal effect induced by an agonist expressed as percent inhibition of electrically induced twitches; Inactive at 10 uM; summary of the method: as §1
Mus musculus [9] = species on record: Mus musculus; test: Agonist effect in the electrically stimulated mouse vas deferens. (CL95%); Inactive at 10 uM; summary of the method: as §1
Mus musculus [10] = species on record: Mus musculus; test: Antagonist effect in the electrically stimulated mouse vas deferens; settings: read-out: pA2 (converted)

For `C[C@H](NC(=O)CNC(=O)[C@@H](NC(=O)[C@H](Cc1ccccc1)NC(=O)CNC(=O)CNC(=O)[C@@H](N)Cc1ccccc1)[C@@H](C)O)C(=O)N[C@@H](CCCNC(=N)N)C(=O)N[C@@H](CCCCN)C(=O)N[C@@H](CO)C(=O)N[C@@H](C)C(=O)N[C@@H](CCCNC(=N)N)C(=O)N[C@@H](CCCCN)C(N)=O`, which Emax (Mus musculus [1]) is on record?
The Emax was -84.

For `C[C@H](NC(=O)CNC(=O)[C@@H](NC(=O)[C@H](Cc1ccccc1)NC(=O)CNC(=O)[C@@H](Cc1ccccc1)NC(=O)[C@@H](N)Cc1ccccc1)[C@@H](C)O)C(=O)N[C@@H](CCCN=C(N)N)C(=O)N[C@@H](CCCCN)C(=O)N[C@@H](CO)C(=O)N[C@@H](C)C(=O)N[C@@H](CCCN=C(N)N)C(=O)N[C@@H](CCCCN)C(N)=O`, which pA2 (Mus musculus [2]) is on record?
The pA2 was “inactive”.

And the “Log EC50” value (Mus musculus [3])?
Its value is “inactive”.

What about the Emax (Mus musculus [4]) of the same compound?
The Emax was “inactive”.

Which results are given for `C[C@H](NC(=O)CNC(=O)[C@@H](NC(=O)[C@H](Cc1ccccc1)NC(=O)CNC(=O)[C@H](Cc1ccccc1)NC(=O)[C@@H](N)Cc1ccccc1)[C@@H](C)O)C(=O)N[C@@H](CCCN=C(N)N)C(=O)N[C@@H](CCCCN)C(=O)N[C@@H](CO)C(=O)N[C@@H](C)C(=O)N[C@@H](CCCN=C(N)N)C(=O)N[C@@H](CCCCN)C(N)=O`?
pA2 (Mus musculus [2]): inactive; Log EC50 (Mus musculus [3]): inactive; Emax (Mus musculus [4]): inactive

Which results are given for `C[C@H](NC(=O)CNC(=O)[C@@H](NC(=O)[C@H](Cc1ccccc1)NC(=O)[C@@H](Cc1ccccc1)NC(=O)CNC(=O)[C@@H](N)Cc1ccccc1)[C@@H](C)O)C(=O)N[C@@H](CCCN=C(N)N)C(=O)N[C@@H](CCCCN)C(=O)N[C@@H](CO)C(=O)N[C@@H](C)C(=O)N[C@@H](CCCN=C(N)N)C(=O)N[C@@H](CCCCN)C(N)=O` (H-FG[dF]FTGARKSARK-NH2)?
pA2 (Mus musculus [5]): inactive; EC50 (Mus musculus [6]): 2090 nM; Emax (Mus musculus [7]): -75

What does the source list for `C[C@H](NC(=O)CNC(=O)[C@@H](NC(=O)[C@H](Cc1ccccc1)NC(=O)CCCCNC(=O)[C@@H](N)Cc1ccccc1)[C@@H](C)O)C(=O)N[C@@H](CCCN=C(N)N)C(=O)N[C@@H](CCCCN)C(=O)N[C@@H](CO)C(=O)N[C@@H](C)C(=O)N[C@@H](CCCN=C(N)N)C(=O)N[C@@H](CCCCN)C(N)=O` (H-F[Ava]FTGARKSARK-NH2)?
pA2 (Mus musculus [5]): inactive; Emax (Mus musculus [8]): inactive; Log EC50 (Mus musculus [9]): inactive

What does the source list for `C[C@H](NC(=O)CNC(=O)[C@@H](NC(=O)[C@H](Cc1ccccc1)NC(=O)CCCNC(=O)[C@@H](N)Cc1ccccc1)[C@@H](C)O)C(=O)N[C@@H](CCCN=C(N)N)C(=O)N[C@@H](CCCCN)C(=O)N[C@@H](CO)C(=O)N[C@@H](C)C(=O)N[C@@H](CCCN=C(N)N)C(=O)N[C@@H](CCCCN)C(N)=O` (H-F[GABA]FTGARKSARK-NH2)?
pA2 (Mus musculus [5]): inactive; Emax (Mus musculus [8]): inactive; Log EC50 (Mus musculus [9]): inactive

With `C[C@H](NC(=O)CNC(=O)[C@@H](NC(=O)[C@H](Cc1ccccc1)NC(=O)CCNC(=O)[C@@H](N)Cc1ccccc1)[C@@H](C)O)C(=O)N[C@@H](CCCN=C(N)N)C(=O)N[C@@H](CCCCN)C(=O)N[C@@H](CO)C(=O)N[C@@H](C)C(=O)N[C@@H](CCCN=C(N)N)C(=O)N[C@@H](CCCCN)C(N)=O` (H-F[βAla]FTGARKSARK-NH2) as the compound, how does the pA2 (Mus musculus [5]) read?
The pA2 was “inactive”.

And the Emax (Mus musculus [8])?
Its Emax is “inactive”.

What about the “Log EC50” value (Mus musculus [9]) of the same compound?
The value was “inactive”.

With `C[C@H](NC(=O)CNC(=O)[C@@H](NC(=O)[C@H](Cc1ccccc1)NC(=O)CNC(=O)CNC[C@@H](N)Cc1ccccc1)[C@@H](C)O)C(=O)N[C@@H](CCCN=C(N)N)C(=O)N[C@@H](CCCCN)C(=O)N[C@@H](CO)C(=O)N[C@@H](C)C(=O)N[C@@H](CCCN=C(N)N)C(=O)N[C@@H](CCCCN)C(N)=O` (H-[X1]GFTGARKSARK-NH2) as the compound, how does the Emax (Mus musculus [8]) read?
Its Emax is “inactive”.

What about the “Log EC50” value (Mus musculus [9]) of the same compound?
Its value is “inactive”.

What about the Kb (Mus musculus [10]) of the same compound?
The Kb was 178 nM.

What does the source list for `CC(NC(=O)CNC(=O)[C@@H](NC(=O)[C@H](Cc1ccccc1)NC(=O)CNC(=O)C(C)NC(=O)[C@@H](N)Cc1ccccc1)[C@@H](C)O)C(=O)N[C@@H](CCCN=C(N)N)C(=O)N[C@@H](CCCCN)C(=O)N[C@@H](CO)C(=O)NC(C)C(=O)N[C@@H](CCCN=C(N)N)C(=O)N[C@@H](CCCCN)C(N)=O` (stereo in doubt)?
EC50 (Mus musculus [6]): 1000 nM; Emax (Mus musculus [1]): -81

How did the pA2 (Mus musculus [5]) turn out when `C[C@H](NC(=O)CNC(=O)[C@@H](NC(=O)C(Cc1ccccc1)NC(=O)CNC(=O)CNC[C@H](N)Cc1ccccc1)[C@@H](C)O)C(=O)N[C@@H](CCCN=C(N)N)C(=O)N[C@@H](CCCCN)C(=O)N[C@@H](CO)C(=O)N[C@@H](C)C(=O)N[C@@H](CCCN=C(N)N)C(=O)N[C@@H](CCCCN)C(N)=O` (stereo in doubt) was run?
The pA2 was “inactive”.

What about the Emax (Mus musculus [8]) of the same compound?
The Emax was “inactive”.

What about the “Log EC50” value (Mus musculus [9]) of the same compound?
Its value is “inactive”.

With `CC(C)C[C@H](NC(=O)[C@H](CCCCN)NC(=O)[C@H](CCCNC(=N)N)NC(=O)[C@H](C)NC(=O)[C@H](CO)NC(=O)[C@H](CCCCN)NC(=O)[C@H](CCCNC(=N)N)NC(=O)[C@H](C)NC(=O)CNC(=O)[C@@H](NC(=O)[C@H](Cc1ccccc1)NC(=O)CNC(=O)CNC(=O)[C@@H](N)Cc1ccccc1)[C@@H](C)O)C(=O)N[C@@H](C)C(=O)N[C@@H](CC(N)=O)C(=O)N[C@@H](CCC(N)=O)C(=O)O` [NOCICEPTIN] as the compound, how does the Emax (Mus musculus [1]) read?
Its Emax is -83.

Which pA2 (Mus musculus [5]) does the source give for H-FFTGARKSARK-NH2 here?
The pA2 was “inactive”.

And the Emax (Mus musculus [8])?
The Emax was “inactive”.

And the “Log EC50” value (Mus musculus [9])?
Its value is “inactive”.

Which results are given for H-FGFFTGARKSARK-NH2?
pA2 (Mus musculus [5]): inactive; Emax (Mus musculus [8]): inactive; Log EC50 (Mus musculus [9]): inactive

With H-FGGGFTGARKSARK-NH2 as the compound, how does the pA2 (Mus musculus [5]) read?
Its pA2 is “inactive”.

What about the EC50 (Mus musculus [6]) of the same compound?
The EC50 was 3240 nM.

What about the Emax (Mus musculus [1]) of the same compound?
The Emax was -73.

Which pA2 (Mus musculus [5]) does the source give for H-FPFTGARKSARK-NH2 here?
The pA2 was “inactive”.

What about the Emax (Mus musculus [8]) of the same compound?
Its Emax is “inactive”.

What about the “Log EC50” value (Mus musculus [9]) of the same compound?
Its value is “inactive”.
